# Published values from different studies.
# Compare with care: the assays were run in different laboratories.
# Cell line: HEK293
# Observed: cell growth or viability
Structure (SMILES),method,tested at,time,quantity,value
Cn1cc2c3c1C(=O)C(NCCc1ccc(O)cc1)=CC3=[N+](C)CC2,MTT,,72 h,CC50,0.23 µM
Cc1ccc(Cn2cc(C(=O)N/N=C/c3ccc([N+](=O)[O-])o3)c(=O)c3cc([N+](=O)[O-])ccc32)cc1,resazurin,,48 h,CC50,> 20 µM
O=C1C=C2NCCc3c[nH]c(c32)C1=O,MTT,,72 h,CC50,50 µM
O=C(Nc1ccc(C(F)(F)F)cc1)c1cccc(C(F)(F)F)c1,resazurin,,48 h,CC50,9.25 µM
CCCc1cc(=O)oc2cc(OCc3cc(=O)c(O)co3)ccc12,CCK-8,12 µM,24 h,viability,97.9%
O=C(Nc1cccc([N+](=O)[O-])c1)c1ccccc1,resazurin,,48 h,CC50,> 20 µM
O=C(N/N=C/c1ccc([N+](=O)[O-])o1)c1cn(Cc2ccccc2)c2ccccc2c1=O,resazurin,,48 h,CC50,> 20 µM
O=C(Nc1ccc(C(F)(F)F)nn1)c1cccc(C(F)(F)F)c1,resazurin,,48 h,CC50,> 20 µM
Cn1cc2c3c1C(=O)C(NCCc1ccc(O)cc1)=CC3=NCC2,MTT,,72 h,CC50,2.5 µM
Cc1ccc(Cn2cc(C(=O)N/N=C/c3ccc([N+](=O)[O-])s3)c(=O)c3cc(Cl)c(Cl)cc32)cc1,resazurin,,48 h,CC50,> 20 µM
COC(CNC1=CC2=NCCc3c[nH]c(c32)C1=O)c1c[nH]c2ccccc12 (stereo not drawn),MTT,,72 h,CC50,4 µM
Cc1ccc(Cn2cc(C(=O)NN)c(=O)c3cc(Oc4ccccc4)ccc32)cc1,resazurin,,48 h,CC50,> 20 µM
O=C1C(NCCc2ccc(O)cc2)=CC2=NCCc3c[nH]c1c32,MTT,,72 h,CC50,3 µM
COc1ccc2c(c1)c(=O)c(C(=O)NN)cn2Cc1ccc(C)cc1,resazurin,,48 h,CC50,> 20 µM
O=C(Nc1cccc(C(F)(F)F)c1)c1cccc(C(F)(F)F)c1,resazurin,,48 h,CC50,15.6 µM
